Data as given in ChEMBL document CHEMBL5058577, “EUbOPEN Chemogenomics Library 2 (Multiplex)” (2022).

Test system: U2OS
Test: Multiplex assay against U2OS
Type: toxicity, cell-based
Details: human
How it was run: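 With compound added, live cells were imaged on a CQ1 microscope at 37°C and 5% CO2; staining with Hoechst33342, BioTracker Green Microtubule Cytoskeleton Dye, MitoTracker Red and Annexin V Alexa Fluor 680 had been done at seeding. The CellPathfinder machine-learning gating scheme split cells into Hoechst high-intensity objects or normal cells, normal cells into healthy, pyknosed or fragmented nuclei, and pyknosed cells into mitotic or apoptotic. The tubulin, mitochondrial-mass and membrane-permeability phenotypes are per cents of healthy-nucleus cells.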

[1] = 12 h, 1 µM, compound concentration 1 uM, replicate 1
[2] = 12 h, 1 µM, compound concentration 1 uM, replicate 2
[3] = 12 h, 10 µM, compound concentration 10 uM, replicate 1
[4] = 12 h, 10 µM, compound concentration 10 uM, replicate 2
[5] = 24 h, 1 µM, compound concentration 1 uM, replicate 1
[6] = 24 h, 1 µM, compound concentration 1 uM, replicate 2
[7] = 24 h, 10 µM, compound concentration 10 uM, replicate 1
[8] = 24 h, 10 µM, compound concentration 10 uM, replicate 2
[9] = 48 h, 1 µM, compound concentration 1 uM, replicate 1
[10] = 48 h, 1 µM, compound concentration 1 uM, replicate 2
[11] = 48 h, 10 µM, compound concentration 10 uM, replicate 1
[12] = 48 h, 10 µM, compound concentration 10 uM, replicate 2

In the case of `CCCCCCNC(=O)Nc1ccc(S(=O)(=O)Nc2ccc(CCNC[C@H](O)COc3ccc(O)cc3)cc2)cc1` [L-755507], the “Population Apoptotic (%)” value [1] is reported as 86%, the “Population Fragmented Nuclei (%)” value [1] is reported as 22% and the “Population Healthy Nuclei (%)” value [1] is reported as 67%. The “Population Hoechst High Intensity Objects (%)” value [1] was 4%, the “Population Membrane Permeable-Phenotype (%)” value [1] was 4% and the “Population Mitochondria Different-Phenotype (%)” value [1] was 4%. For the same compound, the “Population Mitotic Cells (%)” value [1] was 13%, the “Population Normal (%)” value [1] was 95% and the “Population Pyknosed Nuclei (%)” value [1] was 9%. The “Population Tubulin-Different-Phenotype (%)” value [1] was 4%, the “Total Cell Count” value [1] was 231 and the “Population Apoptotic (%)” value [2] was 100%. The “Population Fragmented Nuclei (%)” value [2] was 18%, the “Population Healthy Nuclei (%)” value [2] was 75% and the “Population Hoechst High Intensity Objects (%)” value [2] was 0%. For the same compound, the “Population Membrane Permeable-Phenotype (%)” value [2] was 10%, the “Population Mitochondria Different-Phenotype (%)” value [2] was 1% and the “Population Mitotic Cells (%)” value [2] was 0%. For the same compound, the “Population Normal (%)” value [2] was 99%, the “Population Pyknosed Nuclei (%)” value [2] was 5% and the “Population Tubulin-Different-Phenotype (%)” value [2] was 5%. The “Total Cell Count” value [2] was 120, the “Population Apoptotic (%)” value [3] was 60% and the “Population Fragmented Nuclei (%)” value [3] was 31%. The “Population Healthy Nuclei (%)” value [3] was 59%, the “Population Hoechst High Intensity Objects (%)” value [3] was 3% and the “Population Membrane Permeable-Phenotype (%)” value [3] was 13%. The “Population Mitochondria Different-Phenotype (%)” value [3] was 11%, the “Population Mitotic Cells (%)” value [3] was 40% and the “Population Normal (%)” value [3] was 96%. The “Population Pyknosed Nuclei (%)” value [3] was 9%, the “Population Tubulin-Different-Phenotype (%)” value [3] was 10% and the “Total Cell Count” value [3] was 282. For the same compound, the “Population Apoptotic (%)” value [4] was 72%, the “Population Fragmented Nuclei (%)” value [4] was 19% and the “Population Healthy Nuclei (%)” value [4] was 72%. For the same compound, the “Population Hoechst High Intensity Objects (%)” value [4] was 2%, the “Population Membrane Permeable-Phenotype (%)” value [4] was 19% and the “Population Mitochondria Different-Phenotype (%)” value [4] was 15%. For the same compound, the “Population Mitotic Cells (%)” value [4] was 27%, the “Population Normal (%)” value [4] was 97% and the “Population Pyknosed Nuclei (%)” value [4] was 8%. For the same compound, the “Population Tubulin-Different-Phenotype (%)” value [4] was 15%, the “Total Cell Count” value [4] was 140 and the “Population Apoptotic (%)” value [5] was 83%. For the same compound, the “Population Fragmented Nuclei (%)” value [5] was 22%, the “Population Healthy Nuclei (%)” value [5] was 66% and the “Population Hoechst High Intensity Objects (%)” value [5] was 4%. The “Population Membrane Permeable-Phenotype (%)” value [5] was 5%, the “Population Mitochondria Different-Phenotype (%)” value [5] was 5% and the “Population Mitotic Cells (%)” value [5] was 16%. For the same compound, the “Population Normal (%)” value [5] was 95%, the “Population Pyknosed Nuclei (%)” value [5] was 11% and the “Population Tubulin-Different-Phenotype (%)” value [5] was 3%. For the same compound, the “Total Cell Count” value [5] was 285, the “Population Apoptotic (%)” value [6] was 92% and the “Population Fragmented Nuclei (%)” value [6] was 23%. The “Population Healthy Nuclei (%)” value [6] was 67%, the “Population Hoechst High Intensity Objects (%)” value [6] was 2% and the “Population Membrane Permeable-Phenotype (%)” value [6] was 11%. The “Population Mitochondria Different-Phenotype (%)” value [6] was 1%, the “Population Mitotic Cells (%)” value [6] was 7% and the “Population Normal (%)” value [6] was 97%. The “Population Pyknosed Nuclei (%)” value [6] was 9%, the “Population Tubulin-Different-Phenotype (%)” value [6] was 5% and the “Total Cell Count” value [6] was 143. The “Population Apoptotic (%)” value [7] was 85%, the “Population Fragmented Nuclei (%)” value [7] was 25% and the “Population Healthy Nuclei (%)” value [7] was 65%. The “Population Hoechst High Intensity Objects (%)” value [7] was 2%, the “Population Membrane Permeable-Phenotype (%)” value [7] was 7% and the “Population Mitochondria Different-Phenotype (%)” value [7] was 4%. The “Population Mitotic Cells (%)” value [7] was 14%, the “Population Normal (%)” value [7] was 97% and the “Population Pyknosed Nuclei (%)” value [7] was 9%. The “Population Tubulin-Different-Phenotype (%)” value [7] was 3%, the “Total Cell Count” value [7] was 307 and the “Population Apoptotic (%)” value [8] was 88%. For the same compound, the “Population Fragmented Nuclei (%)” value [8] was 14%, the “Population Healthy Nuclei (%)” value [8] was 79% and the “Population Membrane Permeable-Phenotype (%)” value [8] was 9%. For the same compound, the “Population Mitochondria Different-Phenotype (%)” value [8] was 5%, the “Population Mitotic Cells (%)” value [8] was 11% and the “Population Pyknosed Nuclei (%)” value [8] was 6%. For the same compound, the “Population Tubulin-Different-Phenotype (%)” value [8] was 6%, the “Total Cell Count” value [8] was 149 and the “Population Apoptotic (%)” value [9] was 78%. For the same compound, the “Population Fragmented Nuclei (%)” value [9] was 14%, the “Population Healthy Nuclei (%)” value [9] was 74% and the “Population Hoechst High Intensity Objects (%)” value [9] was 1%. For the same compound, the “Population Membrane Permeable-Phenotype (%)” value [9] was 6%, the “Population Mitochondria Different-Phenotype (%)” value [9] was 3% and the “Population Mitotic Cells (%)” value [9] was 21%. The “Population Normal (%)” value [9] was 98%, the “Population Pyknosed Nuclei (%)” value [9] was 11% and the “Population Tubulin-Different-Phenotype (%)” value [9] was 3%. For the same compound, the “Total Cell Count” value [9] was 422, the “Population Apoptotic (%)” value [10] was 91% and the “Population Fragmented Nuclei (%)” value [10] was 26%. The “Population Healthy Nuclei (%)” value [10] was 61%, the “Population Hoechst High Intensity Objects (%)” value [10] was 4% and the “Population Membrane Permeable-Phenotype (%)” value [10] was 12%. For the same compound, the “Population Mitochondria Different-Phenotype (%)” value [10] was 5%, the “Population Mitotic Cells (%)” value [10] was 8% and the “Population Normal (%)” value [10] was 95%. For the same compound, the “Population Pyknosed Nuclei (%)” value [10] was 12%, the “Population Tubulin-Different-Phenotype (%)” value [10] was 6% and the “Total Cell Count” value [10] was 188. The “Population Apoptotic (%)” value [11] was 80%, the “Population Fragmented Nuclei (%)” value [11] was 19% and the “Population Healthy Nuclei (%)” value [11] was 70%. The “Population Hoechst High Intensity Objects (%)” value [11] was 2%, the “Population Membrane Permeable-Phenotype (%)” value [11] was 7% and the “Population Mitochondria Different-Phenotype (%)” value [11] was 2%. For the same compound, the “Population Mitotic Cells (%)” value [11] was 20%, the “Population Normal (%)” value [11] was 97% and the “Population Pyknosed Nuclei (%)” value [11] was 9%. The “Population Tubulin-Different-Phenotype (%)” value [11] was 4%, the “Total Cell Count” value [11] was 419 and the “Population Apoptotic (%)” value [12] was 94%. The “Population Fragmented Nuclei (%)” value [12] was 13%, the “Population Healthy Nuclei (%)” value [12] was 78% and the “Population Hoechst High Intensity Objects (%)” value [12] was 1%. For the same compound, the “Population Mitochondria Different-Phenotype (%)” value [12] was 3%, the “Population Mitotic Cells (%)” value [12] was 5% and the “Population Normal (%)” value [12] was 98%. For the same compound, the “Population Pyknosed Nuclei (%)” value [12] was 7%, the “Population Tubulin-Different-Phenotype (%)” value [12] was 6% and the “Total Cell Count” value [12] was 242.
